One may read the IC50 as the concentration that inhibits the measured activity by half. Read a high IC50 as a need for much substance.

IC50 and Activity data for 9 compounds are collected here from ChEMBL document CHEMBL1914378, “Synthesis and apoptosis inducing ability of new anilino substituted pyrimidine sulfonamides as potential anticancer agents” (Eur J Med Chem, 2011).

Structures can show the parent of a compound that is named as a salt. Calls of active or inactive are those of the source. The calls are words filed in the database; no cut-off is given here.

The test system of test [1] is K562. Briefly: Cytotoxicity against human K562 cells after 24 hrs by MTT assay. Format: functional, cell-based. The conditions noted are these: K562, 24 h.
The next test relates to MDA-MB-231. Description: Cytotoxicity against human MDA-MB-231 cells after 24 hrs by MTT assay. Format: functional, cell-based. The conditions noted are these: MDA-MB-231, 24 h. A general note: Tetrazolium dyes change colour on reduction, which living cells bring about.
A further test relates to MCF7. Description: Cytotoxicity against human MCF7 cells after 24 hrs by MTT assay. Format: functional, cell-based. The conditions noted are these: MCF7, 24 h.
Test [2] has as its system K562. Description: Inhibition of NF-kappaB p65 in human K562 cells assessed as decrease of S473 phosphorylated Akt1 level at 10 uM after 24 hrs by Western blot analysis. Format: cell-based. The method in brief: (§1)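 K562 cells treated 24 h with compound at 10 (micro)M; lysed in ice-cold RIPA with protease/phosphatase inhibitors, centrifuged 12,000 rpm 10 min, protein by Bradford. 30 µg per lane on 12% SDS-PAGE, PVDF transfer, blocked 2 h RT in TBST with 5% blocking powder. Primary antibody 4 °C overnight, HRP secondary 1:2000 1 h RT; chemiluminescence; β-actin loading control; untreated cells as control.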
On the technique in general: In western blotting, separated proteins are transferred to a membrane and probed.

Test [3] has as its system K562. Briefly: Cell cycle arrest in human K562 cells at G1 phase assessed as decrease in cyclin D1 protein level at 10 uM after 24 hrs by Western blot analysis relative to control. Format: functional, cell-based. The method in brief:
as §1

The test system of test [4] is K562. Briefly: Inhibition of NF-kappaB p65 in human K562 cells assessed as down regulation of STAT3 protein level at 10 uM after 24 hrs by Western blot analysis. Format: cell-based. The method in brief: as §1
Test [5] deals with K562. Briefly: Induction of apoptosis in human K562 cells assessed as upregulation of caspase3 protein expression at 10 uM after 24 hrs by Western blot analysis. In kind it is functional, cell-based. The method in brief: as §1
The subject of test [6] is K562. Description: Induction of apoptosis in human K562 cells assessed as DNA fragmentation at 10 uM after 24 hrs by TUNEL assay. Format: functional, cell-based. The method in brief: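 TUNEL on K562 cells after 24 h exposure at 10 (micro)M: TdT-mediated incorporation of fluorescein-dUTP at free 3'-OH ends of fragmented DNA, run per kit maker's protocol; green-stained cells scored as TUNEL-positive; untreated cells as staining control.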

In test [7] the test system is K562. Description: Induction of apoptosis in human K562 cells assessed as upregulation of caspase7 protein expression at 10 uM after 24 hrs by Western blot analysis. In kind it is functional, cell-based. The method in brief:
as §1

Test [8] concerns K562. Briefly: Cell cycle arrest in human K562 cells at G1 phase assessed as decrease in CDK4 protein level at 10 uM after 24 hrs by Western blot analysis relative to control. In kind it is functional, cell-based. The method in brief: as §1
In test [9] the test system is K562. Description: Induction of apoptosis in human K562 cells assessed as effect on TNFR1 protein expression at 10 uM after 24 hrs by Western blot analysis. Format: functional, cell-based.
Test [10] has as its system K562. Description: Antiproliferative activity against human K562 cells assessed as reduction in incorporation of BrdU into cellular DNA at 10 uM after 24 hrs. Format: functional, cell-based. The method in brief: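 K562 cells seeded 15,000/well, grown 24 h, then labelled with BrdU 5 h at RT, then exposed to compound at final 10 (micro)M for 24 h. Detection by anti-BrdU, HRP secondary (1:2000) 30 min, TMB substrate 30 min at room temperature; optical density read at 450 nm.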

The test system of test [11] is K562. Briefly: Inhibition of NF-kappaB p65 in human K562 cells at 10 uM after 24 hrs by Western blot analysis. In kind it is cell-based. The essentials:
as §1

Test [12] has as its system K562. Description: Antiproliferative activity against human K562 cells assessed as down regulation of c-myc protein expression at 10 uM after 24 hrs by Western blot analysis relative to control. Format: functional, cell-based. The method in brief: as §1

Take `Cc1ccc(NS(=O)(=O)c2ccc(Cl)cc2)cc1Nc1nccc(-c2cccnc2)n1`: the results for the IC50 in the test with K562 [1], in the test with MDA-MB-231 and in the test on MCF7 were 10.2 µM, 7.79 µM and 11.8 µM, respectively.
Turning to `Cc1ccc(NS(=O)(=O)c2ccc(-c3ccccc3)cc2)cc1Nc1nccc(-c2cccnc2)n1`, the IC50 amounted to 9.49 µM in the test on K562 [1], 8 µM in the test with MDA-MB-231 and 11.9 µM in the test on MCF7.
The corresponding values for `Cc1ccc(NC(=O)c2ccc(CN3CCN(C)CC3)cc2)cc1Nc1nccc(-c2cccnc2)n1` [IMATINIB MESYLATE] are 0.21 µM, 1.8 µM and 0.83 µM.
As for `Cc1ccc(NS(=O)(=O)c2ccc3ccccc3c2)cc1Nc1nccc(-c2cccnc2)n1`, the IC50 with K562 [1] came out at 9.89 µM; in the test on MDA-MB-231, 8.31 µM; in the test with MCF7 it was 12 µM.
For the compound `COc1ccc(S(=O)(=O)Nc2ccc(C)c(Nc3nccc(-c4cc(OC)c(OC)c(OC)c4)n3)c2)cc1OC`, the result in the test with K562 [2], in the test with K562 [3], with K562 [4], with K562 [5], with K562 [6] and in the test on K562 [7] was Active. For the same compound, the result in the test with K562 [8] and in the test on K562 [10] was Active. The results for the IC50 in the test on K562 [1], with MDA-MB-231 and in the test with MCF7 were 8.57 µM, 7.48 µM and 11.6 µM, respectively. In addition, the result with K562 [9] was inactive.
With `COc1cc(-c2ccnc(Nc3cc(NS(=O)(=O)c4ccc5ccccc5c4)ccc3C)n2)cc(OC)c1OC`, the IC50 with K562 [1] amounted to 9.81 µM; in the test on MDA-MB-231, 7.55 µM; with MCF7, 11.6 µM.
On to `Cc1ccc(NS(=O)(=O)c2cnc3ccccc3c2)cc1Nc1nccc(-c2cccnc2)n1`, for which the result in the test with K562 [2], with K562 [3], with K562 [4], in the test on K562 [5], in the test on K562 [6] and with K562 [7] was Active. The result with K562 [8] and in the test with K562 [10] was Active. Also, the IC50 stood at 5.88 µM with K562 [1], 7.31 µM in the test with MDA-MB-231 and 9.96 µM with MCF7. In addition, the result in the test with K562 [11] and in the test with K562 [9] was inactive.
With `COc1ccc(S(=O)(=O)Nc2ccc(C)c(Nc3nccc(-c4cc(OC)c(OC)c(OC)c4)n3)c2)cc1`, the IC50 in the test on K562 [1] was found to be 9.12 µM; in the test with MDA-MB-231, 6.86 µM; with MCF7 it was 12.3 µM.
With `COc1cc(-c2ccnc(Nc3cc(NS(=O)(=O)c4ccc(-c5ccccc5)cc4)ccc3C)n2)cc(OC)c1OC`, the result in the test on K562 [12], in the test with K562 [2], in the test with K562 [3], in the test on K562 [4], in the test with K562 [5] and in the test with K562 [11] was Active. The outcome with K562 [6], with K562 [7], in the test with K562 [8] and with K562 [10] was Active. Besides, the IC50 in the test with K562 [1] came out at 5.6 µM; with MDA-MB-231, 6.93 µM; in the test with MCF7, 9.33 µM. In the test on K562 [9], the outcome was inactive.
